{"source": "ChEMBL document CHEMBL5335771", "about": "“Thioxanthenone-based derivatives as multitarget therapeutic leads for Alzheimer's disease” (Eur J Med Chem, 2023)", "key": {"SH-SY5Y": {"system": "SH-SY5Y", "test": "Neuroprotective activity against okadaic acid-induced cytotoxicity in human SH-SY5Y cells assessed as increase in cell viability at 50 uM incubated for 24 hrs by MTT assay", "assay_type": "functional, cell-based", "summary_of_the_method": "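SH-SY5Y cells grown in DMEM with 10% FBS and plated at 4.5×10^4 cells/well. Incubated 24 h at 37 °C, 5% CO2 with compound (0.1–50 μM) plus okadaic acid 100 nM. Viability by MTT, expressed as % of untreated cells; estradiol and PD38 as positive controls. Mean ± SD of three independent experiments; ANOVA with Dunnett's test.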"}, "Acetylcholinesterase": {"target": "Acetylcholinesterase (Electrophorus electricus, UniProt O42275)", "sequence (O42275 whole entry)": "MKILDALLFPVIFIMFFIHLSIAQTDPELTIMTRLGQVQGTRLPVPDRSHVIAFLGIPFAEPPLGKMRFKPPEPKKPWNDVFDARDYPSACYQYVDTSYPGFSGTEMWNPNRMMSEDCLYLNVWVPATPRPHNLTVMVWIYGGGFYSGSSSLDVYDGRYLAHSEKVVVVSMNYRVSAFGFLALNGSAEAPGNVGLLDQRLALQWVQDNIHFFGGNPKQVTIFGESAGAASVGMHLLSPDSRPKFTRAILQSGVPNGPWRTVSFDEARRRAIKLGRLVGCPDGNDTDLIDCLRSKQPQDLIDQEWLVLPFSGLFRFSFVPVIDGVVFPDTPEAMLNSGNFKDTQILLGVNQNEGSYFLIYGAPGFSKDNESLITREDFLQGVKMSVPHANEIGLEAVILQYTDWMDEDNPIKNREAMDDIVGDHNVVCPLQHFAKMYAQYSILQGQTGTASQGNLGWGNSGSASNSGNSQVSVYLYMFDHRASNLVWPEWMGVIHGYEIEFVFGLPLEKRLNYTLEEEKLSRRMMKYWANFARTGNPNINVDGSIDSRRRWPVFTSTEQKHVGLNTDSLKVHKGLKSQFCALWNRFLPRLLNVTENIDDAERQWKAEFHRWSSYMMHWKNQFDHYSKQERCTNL", "test": "Inhibition of electric eel AChE using acetylthiocholine iodide as substrate preincubated for 20 mins followed by substrate addition by DTNB reagent based Ellman's method"}, "[1]": {"test": "Cytotoxicity against mouse brain Primary embryonic cortical cell assessed as cell death at 10 uM incubated for 2 hrs by propidium iodide dye based spectrofluorometric analysis relative to control", "assay_type": "toxicity", "summary_of_the_method": "(§1)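 Primary cortical cultures from E16.5 mouse embryo brains, trypsinized, plated on poly-D-lysine, grown in Neurobasal with glutamine, glucose, 5% horse serum and B27; compounds added at 4 DIV. Propidium iodide 30 μM; baseline F1 read 1 h after PI; ex 530/em 645 nm. Fmax after digitonin permeabilization. % death = 100×(Fn−F1)/(Fmax−F1); mean of three independent experiments.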"}, "[2]": {"test": "Cytotoxicity against mouse brain Primary embryonic cortical cell assessed as cell death at 30 uM incubated for 24 hrs by propidium iodide dye based spectrofluorometric analysis relative to control", "assay_type": "toxicity", "summary_of_the_method": "as §1"}, "[3]": {"test": "Cytotoxicity against mouse brain Primary embryonic cortical cell assessed as cell death at 2.5 uM incubated for 5 hrs by propidium iodide dye based spectrofluorometric analysis relative to control", "assay_type": "toxicity", "summary_of_the_method": "as §1"}, "[4]": {"test": "Cytotoxicity against mouse brain Primary embryonic cortical cell assessed as cell death at 5 uM incubated for 5 hrs by propidium iodide dye based spectrofluorometric analysis relative to control", "assay_type": "toxicity", "summary_of_the_method": "as §1"}, "[5]": {"test": "Cytotoxicity against mouse brain Primary embryonic cortical cell assessed as cell death at 10 uM incubated for 5 hrs by propidium iodide dye based spectrofluorometric analysis relative to control", "assay_type": "toxicity", "summary_of_the_method": "as §1"}, "[6]": {"test": "Cytotoxicity against mouse brain Primary embryonic cortical cell assessed as cell death at 5 uM incubated for 3 hrs by propidium iodide dye based spectrofluorometric analysis relative to control", "assay_type": "toxicity", "summary_of_the_method": "as §1"}, "[7]": {"test": "Cytotoxicity against mouse brain Primary embryonic cortical cell assessed as cell death at 5 uM incubated for 48 hrs by propidium iodide dye based spectrofluorometric analysis relative to control", "assay_type": "toxicity", "summary_of_the_method": "as §1"}, "[8]": {"test": "Cytotoxicity against mouse brain Primary embryonic cortical cell assessed as cell death at 10 uM incubated for 4 hrs by propidium iodide dye based spectrofluorometric analysis relative to control", "assay_type": "toxicity", "summary_of_the_method": "as §1"}, "Cholinesterase": {"target": "Cholinesterase (Equus caballus, UniProt P81908)", "sequence (P81908 whole entry)": "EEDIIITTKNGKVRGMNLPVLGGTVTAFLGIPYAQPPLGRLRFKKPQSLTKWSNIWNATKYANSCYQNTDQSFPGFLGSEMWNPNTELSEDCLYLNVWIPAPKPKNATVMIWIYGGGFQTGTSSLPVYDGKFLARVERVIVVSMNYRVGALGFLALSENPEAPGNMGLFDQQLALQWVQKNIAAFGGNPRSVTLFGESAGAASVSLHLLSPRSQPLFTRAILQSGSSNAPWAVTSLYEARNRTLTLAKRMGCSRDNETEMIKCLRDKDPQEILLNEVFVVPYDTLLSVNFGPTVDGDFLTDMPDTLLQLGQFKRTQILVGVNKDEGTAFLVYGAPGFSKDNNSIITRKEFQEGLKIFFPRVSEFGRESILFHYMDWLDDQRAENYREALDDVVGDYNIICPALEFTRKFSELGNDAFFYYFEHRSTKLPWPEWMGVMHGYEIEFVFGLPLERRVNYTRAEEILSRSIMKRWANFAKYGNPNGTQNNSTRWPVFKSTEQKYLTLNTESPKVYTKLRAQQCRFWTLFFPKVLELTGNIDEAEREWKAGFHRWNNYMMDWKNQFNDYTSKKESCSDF", "test": "Inhibition of equine serum BChE using butyrylthiocholine iodide as substrate preincubated for 20 mins followed by substrate addition by DTNB reagent based Ellman's method", "assay_type": "cell-free"}, "[9]": {"test": "Cytotoxicity against mouse brain Primary embryonic cortical cell assessed as cell death at 30 uM incubated for 6 hrs by propidium iodide dye based spectrofluorometric analysis relative to control", "assay_type": "toxicity", "summary_of_the_method": "as §1"}}, "note": "pIC50: −log10 of the molar value. The source made the active and inactive calls. The calls are words filed in the database; no cut-off is given here.", "data": [{"smiles": "COc1ccc2sc3c(C)ccc(NCCC4CCN(C)CC4)c3c(=O)c2c1", "values": [{"measurement": "Activity", "setting": "SH-SY5Y", "value": "inactive"}, {"measurement": "pIC50", "setting": "Acetylcholinesterase", "value": 5.36}, {"measurement": "Activity", "setting": "[1]", "value": 43.5, "unit": "%"}, {"measurement": "Activity", "setting": "[2]", "value": 86.1, "unit": "%"}, {"measurement": "Activity", "setting": "[3]", "value": 23.8, "unit": "%"}, {"measurement": "Activity", "setting": "[4]", "value": 32.6, "unit": "%"}, {"measurement": "Activity", "setting": "[5]", "value": 54.4, "unit": "%"}, {"measurement": "Activity", "setting": "[6]", "value": 15.8, "unit": "%"}, {"measurement": "Activity", "setting": "[7]", "value": 85.6, "unit": "%"}, {"measurement": "Activity", "setting": "[8]", "value": 52.6, "unit": "%"}, {"measurement": "pIC50", "setting": "Cholinesterase", "value": 6.02}, {"measurement": "Activity", "setting": "[9]", "value": 61.9, "unit": "%"}]}]}
